A word on the GI50: it is the concentration at which growth is held to half of that of the control.

≈ marks a conversion by molar mass, not a printed value. Bounds are passed on as bounds.

The test system of series [1] is NCI/ADR-RES. The experiment in a line: Antiproliferative activity against human NCI/ADR-RES cells assessed as growth inhibition after 48 hrs by sulforhodamine B assay. It is filed as functional. A digest of the protocol:
(§1)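 Cells in RPMI with penicillin:streptomycin added, exposed 48 h at 37 °C, 5% CO2 to 0.25, 2.5, 25 and 250 µg/mL compound in DMSO/RPMI (0.1% v/v). Doxorubicin (0.025–25 µg/mL) served as positive control. Cells were then fixed with 50% TCA and stained with sulforhodamine B, with protein read at 540 nm. Growth = 100×(T−T0)/(C−T0), using T0 and 48 h readings. GI50 was obtained by non-linear regression. Done in triplicate.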
Background: In SRB staining, fixed cells bind dye roughly in proportion to their protein.

Series [2] is described as follows: Antiproliferative activity against human PC3 cells assessed as growth inhibition after 48 hrs by sulforhodamine B assay. It is filed as functional. The settings on record: PC-3, 48 h. In outline: as §1
For series [3], the system named is U-251. The experiment in a line: Antiproliferative activity against human U251 cells assessed as growth inhibition after 48 hrs by sulforhodamine B assay. It is filed as functional. The settings on record: U-251, 48 h. In outline: as §1
For series [4], the system named is MCF7. The experiment in a line: Antiproliferative activity against human MCF7 cells assessed as growth inhibition after 48 hrs by sulforhodamine B assay. It is filed as functional. The settings on record: MCF7, 48 h. In outline: as §1
Series [5] in a line: Antiproliferative activity against human HaCaT cells assessed as growth inhibition after 48 hrs by sulforhodamine B assay. It is filed as cell-based. In outline:
as §1

For series [6], the system named is HaCaT. Nature of the series: Selectivity index, ratio of GI50 for human HaCaT cells to GI50 for human U251 cells. Type of series: functional.
In series [7] the test system is NCI-H460. Nature of the series: Antiproliferative activity against human NCI-H460 cells assessed as growth inhibition after 48 hrs by sulforhodamine B assay. The settings on record: NCI-H460, 48 h. It is filed as functional. In outline: as §1
The test system of series [8] is HaCaT. Nature of the series: Selectivity index, ratio of GI50 for human HaCaT cells to GI50 for human OVCAR3 cells. It is filed as functional.
Series [9] is described as follows: Antiproliferative activity against human OVCAR3 cells assessed as growth inhibition after 48 hrs by sulforhodamine B assay. The settings on record: OVCAR-3, 48 h. It is filed as functional. A digest of the protocol:
as §1

Series [10] concerns HaCaT. The experiment in a line: Selectivity index, ratio of GI50 for human HaCaT cells to GI50 for human 786-0 cells. Type of series: functional.
Series [11] deals with HaCaT. Nature of the series: Selectivity index, ratio of GI50 for human HaCaT cells to GI50 for human PC3 cells. Type of series: functional.
For series [12], the system named is 786-0. Nature of the series: Antiproliferative activity against human 786-0 cells assessed as growth inhibition after 48 hrs by sulforhodamine B assay. Type of series: functional. The settings on record: 786-0, 48 h. A digest of the protocol: as §1
Series [13] concerns HaCaT. The experiment in a line: Selectivity index, ratio of GI50 for human HaCaT cells to GI50 for human NCI/ADR-RES cells. Type of series: functional.
Series [14] has as its system NCI-H460. The experiment in a line: Selectivity index, ratio of GI50 for human HaCaT cells to GI50 for human NCI-H460 cells. Type of series: functional.
For series [15], the system named is HaCaT. The experiment in a line: Selectivity index, ratio of GI50 for human HaCaT cells to GI50 for human MCF7 cells. It is filed as functional.

Consider `Clc1cc(Cl)c(Cn2cc(CCCOc3cccc4cccnc34)nn2)c(Cl)c1`, for which the GI50 in series [1] came to 2.8 mg/L (≈ 6.25 µM); in [2] it was 2.8 mg/L (≈ 6.25 µM); in [3], 3.1 mg/L (≈ 6.92 µM); in series [4] it was 2.9 mg/L (≈ 6.48 µM); in series [7], 7.4 mg/L (≈ 16.5 µM); in [9], 11.4 mg/L (≈ 25.5 µM). Moreover, the GI50 in series [12] amounted to 5.6 mg/L (≈ 12.5 µM). In addition, the concentration for 50% growth inhibition (GI50) at 48 h in series [5] amounted to 5.3 mg/L (≈ 11.8 µM). The RatioGI50 in [6] worked out at 1.7; in [8] it was 0.5; in series [10], 0.9; in series [11], 1.9; in [13], 1.9; in [14], 0.7. In series [15], the RatioGI50 is on record as 1.8.
For `Clc1ccc(Br)cc1Cn1cc(CCCOc2cccc3cccnc23)nn1`, the 50% growth inhibitory concentration (GI50) in [1] was 2.5 mg/L (≈ 5.46 µM); in series [2], 8.2 mg/L (≈ 17.9 µM); in series [3], 8.7 mg/L (≈ 19 µM); in [4], 9.6 mg/L (≈ 21 µM); in series [7] it was 7.9 mg/L (≈ 17.3 µM); in series [9], 8 mg/L (≈ 17.5 µM). In addition, the GI50 in series [12] was above 250 mg/L. Also, the GI50 at 48 h in series [5] is 4.9 mg/L (≈ 10.7 µM). Besides, the RatioGI50 in series [6] was 0.6; in [8], 0.6; in series [11], 0.6; in series [13], 2; in series [14], 0.6; in [15] it was 0.5.
With `c1ccc(Cn2cc(CCCOc3cccc4cccnc34)nn2)cc1`, the GI50 was 10.4 mg/L (≈ 30.2 µM) in series [1]; 16.8 mg/L (≈ 48.8 µM) in series [2]; 25.2 mg/L (≈ 73.2 µM) in series [3]; 12.7 mg/L (≈ 36.9 µM) in series [4]; 28.6 mg/L (≈ 83 µM) in [7]; 24.3 mg/L (≈ 70.6 µM) in series [9]. In addition, the GI50 in series [12] came to 25 mg/L (≈ 72.6 µM). The 50% growth inhibitory concentration (GI50) at 48 h in series [5] was determined as 12.7 mg/L (≈ 36.9 µM). The RatioGI50 in series [6] is 0.5; in series [8], 0.5; in series [10], 0.5; in [11], 0.8; in [13] it was 1.2; in series [14] it was 0.4. Moreover, in [15], the RatioGI50 stood at 1.
Consider `c1cncc(CCCn2cc(CCCOc3cccc4cccnc34)nn2)c1`, for which the GI50 in series [1] was determined as 12.5 mg/L (≈ 33.5 µM); in [2] it was 26.7 mg/L (≈ 71.5 µM); in [3] it was 25.1 mg/L (≈ 67.2 µM); in series [4], 27.8 mg/L (≈ 74.4 µM); in [7], 44.3 mg/L (≈ 119 µM); in series [9], 39.1 mg/L (≈ 105 µM). Also, the GI50 in series [12] was 69.4 mg/L (≈ 186 µM). Moreover, the GI50 at 48 h in [5] was 25 mg/L (≈ 66.9 µM). Also, the RatioGI50 was 1 in [6]; 0.6 in series [8]; 0.4 in series [10]; 0.9 in series [11]; 2 in series [13]; 0.6 in [14]. In addition, in series [15], the RatioGI50 came to 0.9.
On to `CC1(C)O[C@H]2[C@@H](O1)[C@@H](Cn1cc(CCCOc3cccc4cccnc34)nn1)O[C@@H]1OC(C)(C)O[C@@H]12`, for which the GI50 in series [1] was 28.6 mg/L (≈ 57.6 µM); in series [2], 16.2 mg/L (≈ 32.6 µM); in series [3] it was 24.3 mg/L (≈ 48.9 µM); in series [4], 2.6 mg/L (≈ 5.24 µM); in [7], 30.1 mg/L (≈ 60.6 µM); in [9], below 0.25 mg/L. Moreover, in series [12], the GI50 came to 30.8 mg/L (≈ 62 µM). Moreover, the concentration for 50% growth inhibition (GI50) at 48 h in series [5] is 29.4 mg/L (≈ 59.2 µM). The RatioGI50 in series [6] is on record as 1.2; in series [8], above 117.6; in [10], 0.9; in series [11], 1.8; in series [13] it was 1; in series [14], 1. In series [15], the RatioGI50 was found to be 11.3.
As for `O=C(Cn1cc(CCCOc2cccc3cccnc23)nn1)OCc1ccc(F)c(F)c1`, the GI50 in series [1] was determined as 4.9 mg/L (≈ 11.2 µM); in [2], 2.9 mg/L (≈ 6.61 µM); in [3], 26.5 mg/L (≈ 60.4 µM); in series [4], 27.2 mg/L (≈ 62 µM); in series [7] it was 29.2 mg/L (≈ 66.6 µM); in series [9], 15.1 mg/L (≈ 34.4 µM). In series [12], the GI50 came out at 26.1 mg/L (≈ 59.5 µM). In series [5], the 50% growth inhibitory concentration (GI50) at 48 h stood at 21.4 mg/L (≈ 48.8 µM). For the same compound, the RatioGI50 in series [6] stood at 0.8; in [8], 1.4; in series [10], 0.8; in [11], 7.4; in series [13] it was 4.4; in series [14], 0.7. In series [15], the RatioGI50 is 0.8.
On to `COc1cccc2c1C(=O)c1c(O)c3c(c(O)c1C2=O)C[C@@](O)(C(=O)CO)C[C@@H]3O[C@H]1C[C@H](N)[C@H](O)[C@H](C)O1` [DOXORUBICIN], for which the GI50 is 0.54 mg/L (≈ 0.994 µM) in series [1]; 3.8 mg/L (≈ 6.99 µM) in series [2]; 0.039 mg/L (≈ 0.0718 µM) in [3]; 0.038 mg/L (≈ 0.0699 µM) in series [4]; below 0.025 mg/L in series [7]; 0.43 mg/L (≈ 0.791 µM) in series [9]. In [12], the GI50 was determined as 0.15 mg/L (≈ 0.276 µM). Further, the GI50 at 48 h in series [5] came to 0.11 mg/L (≈ 0.202 µM).

The values above are taken from ChEMBL document CHEMBL3352314, “Synthesis and antiproliferative activity of 8-hydroxyquinoline derivatives containing a 1,2,3-triazole moiety” (Eur J Med Chem, 2014).
